ChEMBL document CHEMBL4373650, “Synthesis, conformational preferences, and biological activity of conformational analogues of the microtubule-stabilizing agents, (-)-zampanolide and (-)-dactylolide” (Medchemcomm, 2019)

Columns and labels:
Tubulin (Homo sapiens) [1] = molecular target: T1, Tubulin (Homo sapiens) (UniProt P68371+Q9H4B7+P0DPH7+P68366+Q13509+Q71U36+P04350+Q3ZCM7+P07437+P68363+Q9BQE3+Q6PEY2+Q13885+Q9BVA1+Q9BUF5); test: Induction of microtubule stabilization in human PC3 cells assessed as inhibition of cell growth incubated for 72 hrs by Celltiter reagent-based assay
Procedure, shortened: (§1)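 Cells kept in DMEM with 10% fetal bovine serum. Exposed to serial dilutions of each compound for 3 days, then growth read with CellTiter reagent and GI50 determined. Each compound first run as a 10-dose dilution series, then as narrower replicate 6-dose series, each a separate experiment.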

Tubulin (Homo sapiens) [2] = molecular target: T1, Tubulin (Homo sapiens); test: Induction of microtubule stabilization in human A549 cells assessed as inhibition of cell growth incubated for 72 hrs by Celltiter reagent-based assay; procedure, shortened: as §1
Tubulin (Homo sapiens) [3] = molecular target: T1, Tubulin (Homo sapiens); test: Induction of microtubule stabilization in human 1A9 cells assessed as inhibition of cell growth incubated for 72 hrs by Celltiter reagent-based assay; procedure, shortened: as §1

| Structure (SMILES) | GI50 (Tubulin (Homo sapiens) [1]) [nM] | GI50 (Tubulin (Homo sapiens) [2]) [nM] | GI50 (Tubulin (Homo sapiens) [3]) [nM] |
| --- | --- | --- | --- |
| C=C1C[C@@H]2C/C=C/C(=O)C/C(C)=C\C=C\C(=O)O[C@H]([C@H](O)NC(=O)/C=C\C=C\C)C/C(C)=C/[C@H](C1)O2 | 3.2 | 5.2 | 2.1 |
| CC(=O)O[C@H]1C(=O)[C@@]2(C)[C@H]([C@H](OC(=O)c3ccccc3)[C@]3(O)C[C@H](OC(=O)[C@H](O)[C@@H](NC(=O)c4ccccc4)c4ccccc4)C(C)=C1C3(C)C)[C@]1(OC(C)=O)CO[C@@H]1C[C@@H]2O | 4.6 | 6 | 5.2 |
| C=C1C[C@@H]2C/C=C/C(=O)C/C(C)=C\C=C\C(=O)O[C@H](C=O)C/C(C)=C/[C@H](C1)O2 | 460 | 950 | 620 |

Continued, values first:

| GI50 (Tubulin (Homo sapiens) [1]) [nM] | GI50 (Tubulin (Homo sapiens) [2]) [nM] | GI50 (Tubulin (Homo sapiens) [3]) [nM] | Structure (SMILES) |
| --- | --- | --- | --- |
| 56 | 180 | 120 | C/C=C/C=C\C(=O)NC(O)[C@@H]1C/C=C/[C@@H]2CCC[C@H](C/C=C/C(=O)C/C(C)=C\C=C\C(=O)O1)O2 (stereo partly drawn) |
| > 30000 | > 30000 | > 30000 | C/C1=C/C=C/C(=O)O[C@H](CO)C/C=C/[C@@H]2CCC[C@H](C/C=C/C(=O)C1)O2 |
| > 30000 | > 30000 | > 30000 | C/C1=C/C=C/C(=O)O[C@H](C=O)C/C=C/[C@@H]2CCC[C@H](C/C=C/C(=O)C1)O2 |
